Source: ChEMBL document CHEMBL1165943, “Design and synthesis of new anticancer pyrimidines with multiple-kinase inhibitory effect” (Bioorg Med Chem, 2010)

Legend:
[1] = test system: SF-268; assay: Cytotoxicity against human SF268 cells assessed as cell growth at 0.001 uM after 48 hrs by sulforhodamine B assay; type: functional; conditions: SF-268, 48 h, read-out: Activity
[2] = test system: MDA-MB-468; assay: Growth inhibition of human MDA-MB-468 cells after 48 hrs by sulforhodamine B assay; type: functional, cell-based; conditions: MDA-MB-468, 48 h
Method in brief: (§1)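 Cells grown in RPMI 1640 with 5% FBS and 2 mM L-glutamine, seeded at 5,000–40,000 cells/well according to doubling time. After 24 h, time-zero plates are TCA-fixed. Five concentrations (10-fold or ½log dilutions, DMSO stocks) are applied for 48 h at 37 °C, 5% CO₂. Cells are TCA-fixed, SRB-stained and read at 515 nm. IC₅₀ is taken from [(Ti−Tz)/(C−Tz)]×100 = 50.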

[3] = test system: NCI-H522; assay: Cytotoxicity against human NCI-H522 cells assessed as cell growth at 0.001 uM after 48 hrs by sulforhodamine B assay; type: functional; conditions: NCI-H522, 48 h, read-out: Activity
[4] = test system: KM12; assay: Cytotoxicity against human KM12 cells assessed as cell growth at 100 nM after 48 hrs by sulforhodamine B assay; type: functional; conditions: KM12, 48 h, read-out: Activity
[5] = test system: A549; assay: Cytotoxicity against human A549 cells assessed as cell growth at 0.01 uM after 48 hrs by sulforhodamine B assay; type: functional; conditions: A549, 48 h, read-out: Activity
Method in brief: (§2)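 Cells grown in RPMI 1640 with 5% FBS and 2 mM L-glutamine, seeded at 5,000–40,000 cells/well by doubling time. Time-zero plates TCA-fixed after 24 h. Five concentrations (10-fold or half-log dilutions from DMSO stock) added; 48 h at 37 °C, 5% CO2. Cold TCA fixation (final 10%, 60 min, 4 °C), 0.4% SRB stain, dye solubilized in 10 mM trizma base, A515.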

[6] = test system: T47D; assay: Cytotoxicity against human T47D cells assessed as cell growth at 100 nM after 48 hrs by sulforhodamine B assay; type: functional; conditions: read-out: Activity
[7] = test system: SF-295; assay: Cytotoxicity against human SF295 cells assessed as cell growth at 0.001 uM after 48 hrs by sulforhodamine B assay; type: functional; conditions: SF-295, 48 h, read-out: Activity
[8] = test system: BT-549; assay: Growth inhibition of human BT549 cells after 48 hrs by sulforhodamine B assay; type: functional, cell-based; conditions: BT-549, 48 h; for CC50: read-out: LC50 (the source's name)
Method in brief: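 Five-dose SRB assay. Cells in RPMI 1640 with 5% FBS and 2 mM L-glutamine were seeded at 5,000–40,000 cells/well, with a TCA-fixed time-zero plate (Tz) taken at 24 h. Compound stocks were in DMSO, serially diluted 10-fold or ½-log to five concentrations, and incubated 48 h at 37 °C. Plates were stained with SRB and read at 515 nm. IC₅₀ was taken where [(Ti−Tz)/(C−Tz)]×100 = 50.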

[9] = test system: OVCAR-3; assay: Cytotoxicity against human OVCAR-3 cells assessed as cell growth at 0.001 uM after 48 hrs by sulforhodamine B assay; type: functional; conditions: OVCAR-3, 48 h, read-out: Activity
[10] = test system: U-251; assay: Growth inhibition of human U251 cells after 48 hrs by sulforhodamine B assay; type: functional, cell-based; conditions: for CC50: read-out: LC50 (the source's name); method in brief: as §1
[11] = test system: NCI/ADR-RES; assay: Cytotoxicity against human NCI/ADR-RES cells assessed as cell growth at 10 uM after 48 hrs by sulforhodamine B assay; type: functional; conditions: read-out: Activity
[12] = test system: SK-MEL-2; assay: Cytotoxicity against human SK-MEL-2 cells assessed as cell growth at 1 uM after 48 hrs by sulforhodamine B assay; type: functional; conditions: SK-MEL-2, 48 h, read-out: Activity
[13] = test system: T47D; assay: Cytotoxicity against human T47D cells assessed as cell growth at 0.01 uM after 48 hrs by sulforhodamine B assay; type: functional; conditions: read-out: Activity
[14] = test system: MOLT-4; assay: Cytotoxicity against human MOLT4 cells assessed as cell growth at 0.01 uM after 48 hrs by sulforhodamine B assay; type: functional; conditions: MOLT-4, 48 h, read-out: Activity
[15] = test system: MOLT-4; assay: Cytotoxicity against human MOLT4 cells assessed as cell growth at 1 uM after 48 hrs by sulforhodamine B assay; type: functional; conditions: MOLT-4, 48 h, read-out: Activity
[16] = test system: NCI-H322M; assay: Cytotoxicity against human NCI-H322M cells assessed as cell growth at 1 uM after 48 hrs by sulforhodamine B assay; type: functional; conditions: read-out: Activity
[17] = test system: NCI-H460; assay: Cytotoxicity against human NCI-H460 cells assessed as cell growth at 1 uM after 48 hrs by sulforhodamine B assay; type: functional; conditions: NCI-H460, 48 h, read-out: Activity
[18] = test system: DU-145; assay: Cytotoxicity against human DU145 cells assessed as cell growth at 10 uM after 48 hrs by sulforhodamine B assay; type: functional; conditions: DU-145, 48 h, read-out: Activity
[19] = test system: NCI-H322M; assay: Cytotoxicity against human NCI-H322M cells assessed as cell growth at 0.001 uM after 48 hrs by sulforhodamine B assay; type: functional; conditions: read-out: Activity
[20] = test system: ACHN; assay: Cytotoxicity against human ACHN cells assessed as cell growth at 10 uM after 48 hrs by sulforhodamine B assay; type: functional; conditions: read-out: Activity; method in brief: as §2
[21] = test system: NCI-H23; assay: Growth inhibition of human NCI-H23 cells after 48 hrs by sulforhodamine B assay; type: functional, cell-based; conditions: NCI-H23, 48 h; for CC50: read-out: LC50 (the source's name); method in brief: as §1
[22] = test system: K562; assay: Cytotoxicity against human K562 cells assessed as cell growth at 1 uM after 48 hrs by sulforhodamine B assay; type: functional; conditions: K562, 48 h, read-out: Activity
[23] = test system: TK-10; assay: Growth inhibition of human TK10 cells after 48 hrs by sulforhodamine B assay; type: functional, cell-based; conditions: TK-10, 48 h; for CC50: read-out: LC50 (the source's name); method in brief: as §1
[24] = test system: M14; assay: Growth inhibition of human M14 cells after 48 hrs by sulforhodamine B assay; type: functional, cell-based; conditions: for CC50: read-out: LC50 (the source's name); method in brief: as §1
[25] = Cytotoxicity against human Hs 578T cells assessed as cell growth at 100 nM after 48 hrs by sulforhodamine B assay; type: functional; conditions: read-out: Activity
[26] = test system: NCI-H23; assay: Cytotoxicity against human NCI-H23 cells assessed as cell growth at 0.01 uM after 48 hrs by sulforhodamine B assay; type: functional; conditions: NCI-H23, 48 h, read-out: Activity
[27] = test system: K562; assay: Cytotoxicity against human K562 cells assessed as cell growth at 0.01 uM after 48 hrs by sulforhodamine B assay; type: functional; conditions: K562, 48 h, read-out: Activity
[28] = test system: SK-OV-3; assay: Cytotoxicity against human SKOV3 cells assessed as cell growth at 100 nM after 48 hrs by sulforhodamine B assay; type: functional; conditions: SK-OV-3, 48 h, read-out: Activity
[29] = test system: SK-OV-3; assay: Cytotoxicity against human SKOV3 cells assessed as cell growth at 1 uM after 48 hrs by sulforhodamine B assay; type: functional; conditions: SK-OV-3, 48 h, read-out: Activity
[30] = test system: NCI-H460; assay: Cytotoxicity against human NCI-H460 cells assessed as cell growth at 100 nM after 48 hrs by sulforhodamine B assay; type: functional; conditions: NCI-H460, 48 h, read-out: Activity

Question: Which results are given for CC(=O)c1ccccc1-c1ccc(-c2ccnc(NC(=O)Nc3cc(N4CCOCC4)cc(C(F)(F)F)c3)n2)cn1?
Answer: growth at 0.001 µM [1]: 103%; GI50 [2]: > 100 µM; IC50 [2]: > 100 µM; LC50 [2]: > 100 µM; TGI [2]: > 100 µM; growth at 0.001 µM [3]: 91%; growth at 0.1 µM [4]: 89%; growth at 0.01 µM [5]: 102%; growth at 0.1 µM [6]: 8.3%; growth at 0.001 µM [7]: 93%; TGI [8]: > 100 µM; CC50 [8]: > 100 µM; growth at 0.001 µM [9]: 107%; TGI [10]: > 100 µM; GI50 ([10]; Homo sapiens, U-251, 48 h): 5.36 µM; IC50 ([10]; Homo sapiens, U-251, 48 h): 34.9 µM; CC50 ([10]; Homo sapiens, U-251, 48 h): > 100 µM; growth at 10 µM [11]: 69%; growth at 1 µM [12]: 65%; growth at 0.01 µM [13]: 102%; growth at 0.01 µM [14]: 76%; growth at 1 µM [15]: 86%; growth at 1 µM [16]: 88%; growth at 1 µM [17]: 61%; growth at 10 µM [18]: 59%; growth at 0.001 µM [19]: 101%; growth at 10 µM [20]: 15%; GI50 [21]: 2.95 µM; IC50 [21]: > 100 µM; TGI [21]: > 100 µM; CC50 [21]: > 100 µM; growth at 1 µM [22]: 79%; GI50 [23]: > 100 µM; IC50 [23]: 5.46 µM; TGI [23]: > 100 µM; CC50 [23]: > 100 µM; TGI ([24]; Homo sapiens, M14, 48 h): > 100 µM; CC50 ([24]; Homo sapiens, M14, 48 h): > 100 µM; IC50 ([24]; m14): Not Active; growth at 0.1 µM [25]: 77%; growth at 0.01 µM [26]: 99%; growth at 0.01 µM [27]: 75%; growth at 0.1 µM [28]: 118%; growth at 1 µM [29]: 48%; growth at 0.1 µM [30]: 91%

Question: Which growth at 0.001 µM [1] does the source give for CC(=O)Nc1cccc(-c2ccc(-c3ccnc(NC(=O)Nc4cc(C(F)(F)F)cc(C(F)(F)F)c4)n3)cn2)c1.Cl here?
Answer: 95%

Question: And the GI50 [2]?
Answer: 0.837 µM

Question: What about the IC50 [2] of the same compound?
Answer: 0.837 µM

Question: What about the LC50 [2] of the same compound?
Answer: 5.85 µM

Question: And the TGI [2]?
Answer: 2.35 µM

Question: And the growth at 0.001 µM [3]?
Answer: 86%

Question: What about the growth at 0.1 µM [4] of the same compound?
Answer: 92%

Question: And the growth at 0.01 µM [5]?
Answer: 67%

Question: What about the growth at 0.1 µM [6] of the same compound?
Answer: 42%

Question: And the growth at 0.001 µM [7]?
Answer: 98%

Question: And the GI50 [8]?
Answer: 7.07 µM

Question: And the IC50 [8]?
Answer: 7.07 µM

Question: And the TGI [8]?
Answer: 20.4 µM

Question: What about the CC50 [8] of the same compound?
Answer: 46.3 µM

Question: And the growth at 0.001 µM [9]?
Answer: 101%

Question: What about the GI50 ([10]; Homo sapiens, U-251, 48 h) of the same compound?
Answer: 2 µM

Question: And the IC50 ([10]; Homo sapiens, U-251, 48 h)?
Answer: 2 µM

Question: What about the TGI ([10]; Homo sapiens, U-251, 48 h) of the same compound?
Answer: 5.32 µM

Question: And the CC50 ([10]; Homo sapiens, U-251, 48 h)?
Answer: 18.9 µM

Question: What about the growth at 10 µM [11] of the same compound?
Answer: 8%

Question: What about the growth at 1 µM [12] of the same compound?
Answer: 35%

Question: What about the growth at 0.01 µM [13] of the same compound?
Answer: 80%

Question: What about the growth at 0.01 µM [14] of the same compound?
Answer: 90%

Question: And the growth at 1 µM [15]?
Answer: 4%

Question: What about the growth at 1 µM [16] of the same compound?
Answer: 12%

Question: What about the growth at 1 µM [17] of the same compound?
Answer: -14%

Question: And the growth at 10 µM [18]?
Answer: -93%

Question: And the growth at 0.001 µM [19]?
Answer: 91%

Question: And the growth at 10 µM [20]?
Answer: -84%

Question: What about the GI50 [21] of the same compound?
Answer: 2.24 µM

Question: And the IC50 [21]?
Answer: 2.24 µM

Question: And the TGI [21]?
Answer: 6.94 µM

Question: What about the CC50 [21] of the same compound?
Answer: 43.8 µM

Question: What about the growth at 1 µM [22] of the same compound?
Answer: -1%

Question: What about the GI50 [23] of the same compound?
Answer: 16.8 µM

Question: What about the IC50 [23] of the same compound?
Answer: 16.8 µM

Question: What about the TGI [23] of the same compound?
Answer: 39.8 µM

Question: And the CC50 [23]?
Answer: 94.1 µM

Question: What about the GI50 ([24]; Homo sapiens, M14, 48 h) of the same compound?
Answer: 1.83 µM

Question: And the TGI ([24]; Homo sapiens, M14, 48 h)?
Answer: 3.76 µM

Question: What about the IC50 ([24]; Homo sapiens, M14, 48 h, read-out: IC50) of the same compound?
Answer: 1.83 µM

Question: And the CC50 ([24]; Homo sapiens, M14, 48 h)?
Answer: 7.74 µM

Question: What about the growth at 0.1 µM [25] of the same compound?
Answer: 97%

Question: And the growth at 0.01 µM [26]?
Answer: 92%

Question: And the growth at 0.01 µM [27]?
Answer: 32%

Question: What about the growth at 0.1 µM [28] of the same compound?
Answer: 94%

Question: And the growth at 1 µM [29]?
Answer: 65%

Question: And the growth at 0.1 µM [30]?
Answer: 79%
